Results published in ChEMBL document CHEMBL3271960, “7-Aza analogs of the analgetic agent azabicyclane. Synthesis and pharmacologic analysis” (J Med Chem, 1976).
Active and inactive are the calls of the source. The rule behind the calls is not given here.

Experiments:
Mus musculus [1] = assay: Analgesic activity in sc dosed Swiss-Webster Royal Hart mouse after 30 mins by Haffner tail clamp test; assay type: functional; settings: 0.5 h
Mus musculus [2] = assay: Antidiarrheal activity in Swiss-Webster Royal Hart mouse assessed as decrease in colonic propulsive motility at 10 mg/kg, ip; assay type: functional, organism-based; parameters: dose 10 mg/kg
[3] = Dissociation constant, pKa of the compound; assay type: physicochemical
Summary of the method: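 Apparent pKa* measured in 66% aqueous dimethylformamide at 30° by potentiometric titration of monoperchlorate salts with 0.1 M NaOH, with pH recorded via a combination electrode on a recording titrator.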

Mus musculus [4] = assay: Analgesic activity in Swiss-Webster Royal Hart mouse at 20 to 100 mg/kg, po administered as aqueous solution by Haffner tail clamp test; assay type: functional, organism-based
Summary of the method: (§1)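 Male Swiss-Webster Royal Hart mice, groups of ten per dose level, doses up to 300 mg/kg per group. Water-soluble salts were given po or ip as aqueous solutions. Analgesia was tested by Haffner tail clamp and phenylquinone-induced writhing, anti-diarrheal effect as colonic propulsive motility, plus general behaviour observation.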

Mus musculus [5] = assay: Analgesic activity in Swiss-Webster Royal Hart mouse at 20 to 100 mg/kg, po administered as solution in 30% aqueous propylene glycol by Haffner tail clamp test; assay type: functional, organism-based
Summary of the method: (§2)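 Male Swiss-Webster Royal Hart mice, ten per dose level, doses up to 300 mg/kg per group. Salt was dissolved in 30% aqueous propylene glycol and dosed po or ip. Analgesia was tested by Haffner tail clamp and phenylquinone-induced writhing, anti-diarrheal effect as colonic propulsive motility.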

Mus musculus [6] = assay: Analgesic activity in Swiss-Webster Royal Hart mouse at 20 to 100 mg/kg, po administered as aqueous solution by phenylquinone-induced writhing test; assay type: functional, organism-based; summary of the method: as §1
Mus musculus [7] = assay: Analgesic activity in Swiss-Webster Royal Hart mouse at 20 to 100 mg/kg, po administered as solution in 30% aqueous propylene glycol by phenylquinone-induced writhing test; assay type: functional, organism-based; summary of the method: as §2
Mus musculus [8] = assay: Antidiarrheal activity in Swiss-Webster Royal Hart mouse assessed as colonic propulsive motility at 20 to 100 mg/kg, po administered as aqueous solution; assay type: functional, organism-based; summary of the method: as §1
Mus musculus [9] = assay: Antidiarrheal activity in Swiss-Webster Royal Hart mouse assessed as colonic propulsive motility at 20 to 100 mg/kg, po administered as solution in 30% aqueous propylene glycol; assay type: functional, organism-based; summary of the method: as §2
Mus musculus [10] = assay: Convulsant activity in Swiss-Webster Royal Hart mouse at 100 to 300 mg/kg, ip administered as aqueous solution; assay type: ADME, organism-based; parameters: dose 100-300 mg/kg, route intraperitoneal; settings: in vivo; summary of the method: as §1
Mus musculus [11] = assay: Convulsant activity in Swiss-Webster Royal Hart mouse at 30 to 100 mg/kg, ip administered as aqueous solution; assay type: ADME, organism-based; parameters: dose 30-100 mg/kg, route intraperitoneal; settings: in vivo; summary of the method: as §1

SMILES	ED50 (Mus musculus [1])	inhibition (Mus musculus [2])	pKa [3]	Activity (Mus musculus [4])	Activity (Mus musculus [5])	Activity (Mus musculus [6])	Activity (Mus musculus [7])	Activity (Mus musculus [8])	Activity (Mus musculus [9])	Activity (Mus musculus [10])	Activity (Mus musculus [11])
CO[C@]1(c2ccccc2)[C@@H]2CCC[C@H]1CN(C)C2	3.9 mg/kg	Active									
COC1(c2ccccc2)C2CN(C)CC1CN(C)C2 (stereo not given)			11.7	inactive	inactive	inactive	inactive	inactive	inactive		
CCC(=O)OC1(c2ccccc2)C2CN(C)CC1CN(C)C2.CS(=O)(=O)O (stereo not given)			11	inactive	inactive	inactive	inactive	inactive	inactive	Toxic	
CC1(C)C2CCC1(CS(=O)(=O)O)C(=O)C2.CN1C[C@H]2CN(C)C[C@H](C1)[C@@]2(O)c1ccccc1			11.7	inactive	inactive	inactive	inactive	inactive	inactive		Toxic
